For test [1], the system named is Staphylococcus aureus. Nature of the test: Inhibition of Staphylococcus aureus ATCC 6538 fabI expressed in Escherichia coli BL21 (DE3) assessed as oxidation of NADPH to NADP+ using trans-2-octenoyl CoA as substrate incubated for 2 hrs in presence of NADPH by spectrophotometric analysis.
The subject of test [2] is Bacillus cereus. Nature of the test: Antibacterial activity against Bacillus cereus assessed as bacterial growth inhibition after 24 hrs by CLSI protocol based broth microdilution assay. The test is classed as functional. A general note: Dilution methods test growth across graded concentrations, often in twofold steps.
For test [3], the system named is Staphylococcus aureus. Nature of the test: Antibacterial activity against Staphylococcus aureus assessed as bacterial growth inhibition after 24 hrs by CLSI protocol based broth microdilution assay. Format: functional.
For test [4], the system named is Escherichia coli. Nature of the test: Antibacterial activity against Escherichia coli assessed as bacterial growth inhibition after 24 hrs by CLSI protocol based broth microdilution assay. The test is classed as functional.
The subject of test [5] is Pseudomonas aeruginosa. Nature of the test: Antibacterial activity against Pseudomonas aeruginosa assessed as bacterial growth inhibition after 24 hrs by CLSI protocol based broth microdilution assay. The test is classed as functional.
Test [6] relates to Candida tropicalis. Nature of the test: Antifungal activity against Candida tropicalis assessed as fungal growth inhibition after 24 hrs by CLSI protocol based broth microdilution assay. Format: functional.
In test [7] the test system is Staphylococcus aureus. Nature of the test: Antibacterial activity against methicillin-resistant Staphylococcus aureus assessed as bacterial growth inhibition after 24 hrs by CLSI protocol based broth microdilution assay. The test is classed as functional.
Test [8] relates to Candida albicans. Nature of the test: Antifungal activity against Candida albicans assessed as fungal growth inhibition after 24 hrs by CLSI protocol based broth microdilution assay. The test is classed as functional.
The test system of test [9] is Enterococcus faecium. Nature of the test: Antibacterial activity against Enterococcus faecium assessed as bacterial growth inhibition after 24 hrs by CLSI protocol based broth microdilution assay. The test is classed as functional.
Test [10] has as its system Staphylococcus aureus. Nature of the test: Antibiofilm activity against methicillin-resistant Staphylococcus aureus ATCC 43300 assessed as reduction in biofilm biomass at 0.5 to 4 mg/L after 24 hrs by MTT assay. Format: functional, organism-based. The conditions noted are these: dose mg/L 0.5-4, time 24.0 hrs. In a few lines: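 Biofilm growth of MRSA ATCC 43300 measured in the presence of compound in cultivation plates, with a DMSO control. Significance of control vs treated is given at p < 0.05, 0.01 and 0.001.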

Each structure is given as a SMILES string. Converted amounts (≈) assume the structure as drawn. The source made the active and inactive calls. The calls are words filed in the database; no cut-off is given here.

By MIC is commonly meant the least concentration at which growth counts as inhibited. As for `Oc1ccc(Br)cc1CNc1cc(C(F)(F)F)ccc1Cl`, the inhibition entry in test [1] was “Active”. For the same compound, the MIC in [2] is no more than 2 µg/mL; in test [3], 2 µg/mL (≈ 5.25 µM); in test [4] it was no less than 64 µg/mL; in [5], no less than 64 µg/mL; in [6] it was no less than 64 µg/mL; in [7], 1 µg/mL (≈ 2.63 µM). Also, the figures for the MIC in test [8] and in test [9] were no less than 64 µg/mL and no more than 2 µg/mL, respectively. Also, the outcome in test [10] was Active.

Turning to `Oc1c(Br)cc(Br)cc1CNc1cc(C(F)(F)F)ccc1F`, the minimum inhibitory concentration (MIC) in test [3] is 4 µg/mL (≈ 9.03 µM); in test [4] it was no less than 64 µg/mL; in [5] it was no less than 64 µg/mL; in test [6], no less than 64 µg/mL; in [7], 4 µg/mL (≈ 9.03 µM); in [8] it was no less than 64 µg/mL.

`Oc1c(Br)cc(Cl)cc1/C=N\CCc1ccc(Br)cc1`: the minimal inhibitory concentration (MIC) in test [4], in [5], in [6] and in test [8] was no less than 64 µg/mL throughout.

Turning to `CN(C)[C@@H]1C(O)=C(C(N)=O)C(=O)[C@@]2(O)C(O)=C3C(=O)c4c(O)cccc4[C@@](C)(O)[C@H]3C[C@@H]12` [TETRACYCLINE], the MIC in [4], in test [5], in [6] and in test [8] was no less than 64 µg/mL each time.

As to `Oc1c(Br)cc(Cl)cc1CNCCc1ccc(F)cc1`, the MIC in test [4], in test [5], in test [6] and in test [8] was no less than 64 µg/mL each time.

`Oc1ccc(Br)cc1CNc1cccc(OC(F)(F)F)c1`: the MIC in test [4], in [5], in test [6] and in test [8] was no less than 64 µg/mL in each case.

In the case of `Oc1cccc(/N=C\c2cc(Cl)cc(Br)c2O)c1`, the MIC in [4], in test [5], in [6] and in test [8] was no less than 64 µg/mL throughout.

`Oc1c(Br)cc(Br)cc1/C=N\c1cccc(C(F)(F)F)c1`: the outcome in [3] and in [7] was inactive. Also, the minimal inhibitory concentration (MIC) in test [4], in [5], in test [6] and in test [8] was no less than 64 µg/mL each time.

Regarding `Oc1ccc(Br)cc1/C=N\c1cccc(OC(F)(F)F)c1`, the minimal inhibitory concentration (MIC) in [4], in test [5], in test [6] and in test [8] was no less than 64 µg/mL throughout.

As to `Oc1c(Br)cc(Cl)cc1CNc1cccc(C(F)(F)F)c1`, in test [1], the inhibition result was “Active”. Further, the minimum inhibitory concentration (MIC) was no more than 2 µg/mL in test [2]; no more than 2 µg/mL in test [3]; no less than 64 µg/mL in test [4]; no less than 64 µg/mL in [5]; no less than 64 µg/mL in test [6]; no less than 64 µg/mL in test [8]. Moreover, the MIC in [9] is no more than 2 µg/mL. In addition, the result in test [10] was Active.

In the case of `Oc1cccc(NCc2cc(Cl)cc(Br)c2O)c1`, the minimum inhibitory concentration (MIC) in [4], in test [5], in test [6] and in [8] was no less than 64 µg/mL throughout.

As to `Oc1ccc(Cl)cc1/C=N\c1cc(C(F)(F)F)ccc1F`, the minimum inhibitory concentration (MIC) in test [4], in test [5], in test [6] and in [8] was no less than 64 µg/mL each time.

Consider `Oc1cc(Cl)ccc1Oc1ccc(Cl)cc1Cl` [TRICLOSAN], for which the minimal inhibitory concentration (MIC) in test [4], in [5], in [6] and in test [8] was no less than 64 µg/mL in each case.

For `Oc1c(Cl)cc(Cl)cc1/C=N\c1cc(C(F)(F)F)ccc1Cl`, the minimum inhibitory concentration (MIC) in test [4], in test [5], in [6] and in test [8] was no less than 64 µg/mL throughout.

Consider `Oc1c(Br)cc(Br)cc1/C=N\c1cc(C(F)(F)F)ccc1F`, for which the outcome in test [3] and in test [7] was inactive. Besides, the MIC in test [4], in test [5], in test [6] and in test [8] was no less than 64 µg/mL throughout.

For `CC1COc2c(N3CCN(C)CC3)c(F)cc3c(=O)c(C(=O)O)cn1c23` (configuration not stated) [OFLOXACIN], the minimum inhibitory concentration (MIC) in [4], in test [5], in test [6] and in test [8] was no less than 64 µg/mL each time.

For `Oc1c(Br)cc(Br)cc1CNc1cccc(C(F)(F)F)c1`, the inhibition entry in test [1] is “Active”. Further, the minimal inhibitory concentration (MIC) in [2] is no more than 2 µg/mL; in [3] it was no more than 2 µg/mL; in test [4] it was no less than 64 µg/mL; in [5], no less than 64 µg/mL; in [6] it was no less than 64 µg/mL; in [8], no less than 64 µg/mL. Further, the MIC in [9] was no more than 2 µg/mL. In addition, the result in [10] was Active.

On to `Oc1c(Br)cc(Cl)cc1/C=N\c1cccc(C(F)(F)F)c1`, for which the MIC in test [4], in test [5], in test [6] and in test [8] was no less than 64 µg/mL in each case.

As for `C[C@@H]1[C@H](O)[C@@H](C)/C=C/C=C/C=C/C=C/C=C/C=C/C=C/[C@H](O[C@@H]2O[C@H](C)[C@@H](O)[C@H](N)[C@@H]2O)C[C@@H]2O[C@](O)(C[C@@H](O)C[C@@H](O)[C@H](O)CC[C@@H](O)C[C@@H](O)CC(=O)O[C@H]1C)C[C@H](O)[C@H]2C(=O)O` [AMPHOTERICIN B], the MIC in [4], in test [5], in test [6] and in test [8] was no less than 64 µg/mL throughout.

Take `Oc1c(Br)cc(Br)cc1/C=N\c1cc(C(F)(F)F)ccc1Cl`: the outcome in test [3] and in test [7] was inactive. Moreover, the MIC in test [4], in test [5], in test [6] and in [8] was no less than 64 µg/mL in each case.

As to `Oc1c(Cl)cc(Cl)cc1CNc1cc(C(F)(F)F)ccc1Cl`, in test [1], the inhibition result is “Active”. Besides, the minimum inhibitory concentration (MIC) in test [2] is no more than 2 µg/mL; in test [3] it was no more than 2 µg/mL; in [4], no less than 64 µg/mL; in [5] it was no less than 64 µg/mL; in test [6] it was no less than 64 µg/mL; in test [8], no less than 64 µg/mL. Further, the MIC in [9] is no more than 2 µg/mL. Moreover, the outcome in test [10] was Active.

As for `Oc1ccc(Cl)cc1CNc1cc(C(F)(F)F)ccc1Cl`, the inhibition result in test [1] was “Active”. Further, the MIC in test [2] is no more than 2 µg/mL; in [3], 1 µg/mL (≈ 2.97 µM); in test [4], no less than 64 µg/mL; in test [5], no less than 64 µg/mL; in test [6] it was no less than 64 µg/mL; in test [7] it was 1 µg/mL (≈ 2.97 µM). The minimal inhibitory concentration (MIC) in test [8] is no less than 64 µg/mL; in test [9], no more than 2 µg/mL. Besides, the result in [10] was Active.

Regarding `Oc1c(Br)cc(Cl)cc1/C=N\c1cc(C(F)(F)F)ccc1Cl`, the MIC in test [4], in test [5], in test [6] and in test [8] was no less than 64 µg/mL in each case.

For `Oc1ccc(Cl)cc1CNc1ccc(OC(F)(F)F)cc1`, the MIC in [4], in test [5], in test [6] and in test [8] was no less than 64 µg/mL throughout.

As for `Oc1c(Br)cc(Cl)cc1CNCCc1ccc(Br)cc1`, the MIC in [4], in test [5], in test [6] and in test [8] was no less than 64 µg/mL each time.

As to `Oc1ccc(NCc2cc(Br)cc(Br)c2O)cc1`, the minimal inhibitory concentration (MIC) in test [4], in test [5], in test [6] and in test [8] was no less than 64 µg/mL each time.

As for `Oc1ccc(Br)cc1CNc1cc(C(F)(F)F)ccc1F`, the MIC in test [3] was 16 µg/mL (≈ 43.9 µM); in test [4] it was no less than 64 µg/mL; in test [5] it was no less than 64 µg/mL; in test [6] it was no less than 64 µg/mL; in test [7], 16 µg/mL (≈ 43.9 µM); in [8], no less than 64 µg/mL.

In the case of `Oc1c(Br)cc(Cl)cc1/C=N\CCc1ccc(F)cc1`, the MIC in [4], in [5], in test [6] and in [8] was no less than 64 µg/mL in each case.

Turning to `Oc1ccc(/N=C\c2cc(Br)cc(Br)c2O)cc1`, the outcome in [3] and in test [7] was inactive. Besides, the MIC in [4], in [5], in [6] and in test [8] was no less than 64 µg/mL throughout.

Regarding `Oc1ccc(Br)cc1/C=N\c1cc(C(F)(F)F)ccc1F`, the MIC in test [4], in test [5], in [6] and in [8] was no less than 64 µg/mL each time.

With `Oc1ccc(Cl)cc1CNc1cc(C(F)(F)F)ccc1F`, the MIC was 4 µg/mL (≈ 12.5 µM) in test [3]; no less than 64 µg/mL in test [4]; no less than 64 µg/mL in test [5]; no less than 64 µg/mL in test [6]; 32 µg/mL (≈ 100 µM) in test [7]; no less than 64 µg/mL in test [8].

With `Oc1ccc(Cl)cc1/C=N\c1cc(C(F)(F)F)ccc1Cl`, the MIC in test [4], in [5], in test [6] and in test [8] was no less than 64 µg/mL each time.

On to `Oc1ccc(Br)cc1/C=N\c1cc(C(F)(F)F)ccc1Cl`, for which the MIC in [4], in test [5], in test [6] and in test [8] was no less than 64 µg/mL each time.

Turning to `Oc1ccc(Cl)cc1/C=N\c1ccc(OC(F)(F)F)cc1`, the minimal inhibitory concentration (MIC) in [4], in [5], in test [6] and in test [8] was no less than 64 µg/mL in each case.

The record behind these values is ChEMBL document CHEMBL4665639, “N-Benzylanilines as Fatty Acid Synthesis Inhibitors against Biofilm-related Methicillin-resistant Staphylococcus aureus” (ACS Med Chem Lett, 2019).
